ChEMBL document CHEMBL5316289, “Structure-Based Rational Design of Small α-Helical Peptides with Broad-Spectrum Activity against Multidrug-Resistant Pathogens” (J Med Chem, 2023)
Values joined by “and” are separate entries in the source; they are usually repeats but may differ in a detail not shown here. Identical values can stand only once.

Legend:
Assay type in all cases: functional
Staphylococcus aureus [1] = experiment: Antibacterial activity against methicillin resistant Staphylococcus aureus ATCC BAA 1556 assessed as inhibition of bacterial growth incubated for 24 hrs by CLSI based broth microdilution method
Escherichia coli [2] = experiment: Antibacterial activity against Escherichia coli ATCC 25922 assessed as inhibition of bacterial growth incubated for 24 hrs by CLSI based broth microdilution method
Pseudomonas aeruginosa = experiment: Antibacterial activity against Pseudomonas aeruginosa […] assessed as inhibition of bacterial growth incubated for 24 hrs by CLSI based broth microdilution method
Klebsiella pneumoniae = experiment: Antibacterial activity against Klebsiella pneumoniae ATCC BAA 1705 assessed as inhibition of bacterial growth incubated for 24 hrs by CLSI based broth microdilution method
Staphylococcus aureus [3] = experiment: Antibacterial activity against Staphylococcus aureus ATCC 29213 assessed as inhibition of bacterial growth incubated for 24 hrs by CLSI based broth microdilution method
Staphylococcus aureus [4] = experiment: Antibacterial activity against methicillin resistant Staphylococcus aureus ATCC BAA 1556 assessed as fold increase in MIC incubated for 24 hrs in presence of Na+ ions by CLSI based broth microdilution method
Procedure, shortened: (§1)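 CLSI broth microdilution. Overnight cultures diluted in cation-adjusted Mueller Hinton broth to 10^6 CFU/mL, mixed 1:1 with 2-fold serial peptide dilutions, 24 h at 37 °C. […] MIC is the lowest concentration inhibiting growth. Three independent assays in triplicate.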

Escherichia coli [5] = experiment: Antibacterial activity against Escherichia coli ATCC 25922 assessed as fold increase in MIC incubated for 24 hrs in presence of Na+ ions by CLSI based broth microdilution method
Procedure, shortened: (§2)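 E. coli MICs by CLSI broth microdilution in cation-adjusted Mueller Hinton broth. […] Inoculum was 10^6 CFU/mL with 2-fold serial peptide dilutions, incubated 24 h at 37 °C. MIC is the lowest concentration inhibiting growth. Three independent assays, each in triplicate.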

Staphylococcus aureus [6] = experiment: Antibacterial activity against methicillin resistant Staphylococcus aureus ATCC BAA 1556 assessed as fold increase in MIC incubated for 24 hrs in presence of K+ ions by CLSI based broth microdilution method; procedure, shortened: as §1
Staphylococcus aureus [7] = experiment: Antibacterial activity against methicillin resistant Staphylococcus aureus ATCC BAA 1556 assessed as fold increase in MIC incubated for 24 hrs in presence of NH4+ ions by CLSI based broth microdilution method; procedure, shortened: as §1
Staphylococcus aureus [8] = experiment: Antibacterial activity against methicillin resistant Staphylococcus aureus ATCC BAA 1556 assessed as fold increase in MIC incubated for 24 hrs in presence of Ca2+ ions by CLSI based broth microdilution method; procedure, shortened: as §1
Staphylococcus aureus [9] = experiment: Antibacterial activity against methicillin resistant Staphylococcus aureus ATCC BAA 1556 assessed as fold increase in MIC incubated for 24 hrs in presence of Mg2+ ions by CLSI based broth microdilution method; procedure, shortened: as §1
Escherichia coli [10] = experiment: Antibacterial activity against Escherichia coli ATCC 25922 assessed as fold increase in MIC incubated for 24 hrs in presence of K+ ions by CLSI based broth microdilution method; procedure, shortened: as §2
Escherichia coli [11] = experiment: Antibacterial activity against Escherichia coli ATCC 25922 assessed as fold increase in MIC incubated for 24 hrs in presence of NH4+ ions by CLSI based broth microdilution method; procedure, shortened: as §2
Escherichia coli [12] = experiment: Antibacterial activity against Escherichia coli ATCC 25922 assessed as fold increase in MIC incubated for 24 hrs in presence of Ca2+ ions by CLSI based broth microdilution method; procedure, shortened: as §2
Escherichia coli [13] = experiment: Antibacterial activity against Escherichia coli ATCC 25922 assessed as fold increase in MIC incubated for 24 hrs in presence of Mg2+ ions by CLSI based broth microdilution method; procedure, shortened: as §2

| Substance | MIC (Staphylococcus aureus [1]) | MIC (Escherichia coli [2]) | MIC (Pseudomonas aeruginosa) [µg/mL] | MIC (Klebsiella pneumoniae; read-out: MIC) [µg/mL] | MIC (Staphylococcus aureus [3]) | other results |
| --- | --- | --- | --- | --- | --- | --- |
| H-RRWWRRW-NH2 | 100 µg/mL | > 100 µg/mL and > 83.3 µM | > 100 | > 100 |  |  |
| H-RWARRAWRAW-NH2 | > 100 µg/mL and > 70.7 µM | > 100 µg/mL and > 70.7 µM | > 100 | > 100 | > 100 µg/mL and > 70.7 µM |  |
| H-RWARRWARWWR-NH2 | 100 µg/mL | 100 µg/mL | 100 | > 100 |  |  |
| H-RWARRWARWWRR-NH2 |  | > 100 µg/mL and > 54.3 µM | 100 | > 100 |  |  |
| H-RWARRWWR-NH2 | > 100 µg/mL and > 78.7 µM | > 100 µg/mL and > 78.7 µM | > 100 | > 100 | > 100 µg/mL and > 78.7 µM |  |
| H-RWARRWWRA-NH2 | > 100 µg/mL and > 74.5 µM | > 100 µg/mL and > 74.5 µM | > 100 | > 100 | > 100 µg/mL and > 74.5 µM |  |
| H-RWIRRWIRWWR-NH2 |  | 100 µg/mL |  | 100 |  | MIC (Klebsiella pneumoniae): 56.5 µM |
| H-RWIRRWIRWWRR-NH2 |  |  |  | 12.5 |  | fold change (FC) (Staphylococcus aureus [4]): 2; fold change (FC) (Escherichia coli [5]): 2; fold change (FC) (Staphylococcus aureus [6]): 2; fold change (FC) (Staphylococcus aureus [7]): 2; fold change (FC) (Staphylococcus aureus [8]): 2; fold change (FC) (Staphylococcus aureus [9]): 2; fold change (FC) (Escherichia coli [10]): 2; fold change (FC) (Escherichia coli [11]): 2; fold change (FC) (Escherichia coli [12]): 2; fold change (FC) (Escherichia coli [13]): 2 |
| H-RWRRWWR-NH2 | 100 µg/mL | > 100 µg/mL and > 83.3 µM | > 100 | > 100 | 100 µg/mL |  |
| H-RWWRAAWRR-NH2 | > 100 µg/mL and > 74.5 µM | > 100 µg/mL and > 74.5 µM | > 100 | > 100 | > 100 µg/mL and > 74.5 µM |  |
| H-RWWRRAWAR-NH2 | > 100 µg/mL and > 74.5 µM | > 100 µg/mL and > 74.5 µM | > 100 | > 100 | > 100 µg/mL and > 74.5 µM |  |
| H-RWWRRAWR-NH2 | > 100 µg/mL and > 78.7 µM | > 100 µg/mL and > 78.7 µM | > 100 | > 100 | > 100 µg/mL and > 78.7 µM |  |
| H-RWWRRAWRA-NH2 | > 100 µg/mL and > 74.5 µM | > 100 µg/mL and > 74.5 µM | > 100 | > 100 | > 100 µg/mL and > 74.5 µM |  |
| H-RWWRRAWRAA-NH2 | > 100 µg/mL and > 70.7 µM | > 100 µg/mL and > 70.7 µM | > 100 | > 100 | > 100 µg/mL and > 70.7 µM |  |
| H-RWWRRWAR-NH2 | > 100 µg/mL and > 78.7 µM | > 100 µg/mL and > 78.7 µM | > 100 | > 100 | > 100 µg/mL and > 78.7 µM |  |
| H-RWWRRWR-NH2 | 100 µg/mL | > 100 µg/mL and > 83.3 µM | > 100 | > 100 | 100 µg/mL |  |
| H-WRRWARRW-NH2 | > 100 µg/mL and > 78.7 µM | > 100 µg/mL and > 78.7 µM | > 100 | > 100 | > 100 µg/mL and > 78.7 µM |  |
| H-WRRWWRR-NH2 | 100 µg/mL | > 100 µg/mL and > 83.3 µM | > 100 | > 100 | 100 µg/mL |  |
